Measured values published in ChEMBL document CHEMBL1139917, “Synthesis of isoquinuclidine analogs of chloroquine: antimalarial and antileishmanial activity” (Bioorg Med Chem, 2007).
Values after ≈ are worked out from the molar mass of the structure shown.

Columns and labels:
Plasmodium falciparum [1] = assay: Antimalarial activity against chloroquine-resistant Plasmodium falciparum W2; assay type: functional, organism-based
Method in brief: (§1)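 P. falciparum D6 (Sierra Leone, chloroquine-sensitive) and W2 (Indochina, chloroquine-resistant) clones were kept in type A human RBCs and subcultured daily. The assay used infected-cell suspensions at 2% parasitemia and 2% hematocrit in 96-well microplates, run in duplicate across several concentrations. IC50 was taken from dose curves. Artemisinin and chloroquine served as drug controls, with DMSO as vehicle control.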

[2] = Selectivity index, ratio of IC50 for Vero cells to IC50 for chloroquine-sensitive Plasmodium falciparum D6; assay type: functional
Method in brief: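 Ratio of Vero cell cytotoxicity (Neutral Red, run in parallel) to activity against P. falciparum D6 (Sierra Leone, chloroquine-sensitive). Parasite assay: D6 grown in type A human RBCs, subcultured daily; infected cells at 2% parasitemia, 2% hematocrit in 96-well plates; duplicate wells at several concentrations. IC50 from dose curves; DMSO vehicle control.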

Plasmodium falciparum [3] = assay: Antimalarial activity against chloroquine-sensitive Plasmodium falciparum D6; assay type: functional, organism-based; method in brief: as §1
Leishmania donovani = assay: Antileishmanial activity against Leishmania donovani promastigotes after 72 hrs by Alamar blue assay; assay type: functional, organism-based
Method in brief: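 Leishmania donovani promastigote culture at 2 × 10⁶ cells/mL, 96-well format; compounds diluted in DMSO. Incubation 72 h at 26 °C. Growth read by Alamar blue adapted to fluorometric readout. Pentamidine and amphotericin B as standard agents. IC50 computed from growth inhibition curve.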

[4] = Selectivity index, ratio of IC50 for Vero cells to IC50 for chloroquine-resistant Plasmodium falciparum W2; assay type: functional
Method in brief: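 Vero (monkey kidney fibroblast) cytotoxicity was run in parallel with the P. falciparum W2 assay using the Neutral Red assay, with IC50 taken from growth inhibition curves. The selectivity index is the Vero IC50 divided by the W2 IC50.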

Vero = assay: Cytotoxicity against Vero cells by neutral red assay; assay type: cell-based; conditions: chlorocebus sabaeus
Method in brief: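 VERO (monkey kidney fibroblast) cells tested in parallel with the antiparasitic assays. Viability read by Neutral Red assay. IC50 computed from growth inhibition curve.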

Row | Structure (SMILES) | IC50 (Plasmodium falciparum [1]) | Ratio IC50 [2] | IC50 (Plasmodium falciparum [3]) | IC50 (Leishmania donovani) | IC90 (Leishmania donovani) | Ratio IC50 [4] | Activity (Vero)
1 | NCC1CC2CCC1N(c1ccnc3cc(Cl)ccc13)C2 (stereo not drawn) | 0.18 µg/mL (≈ 0.596 µM) | >36.6 | 0.13 µg/mL (≈ 0.431 µM) | 4.2 µg/mL (≈ 13.9 µM) | 20 µg/mL (≈ 66.3 µM) | >26.4 | Non-toxic
2 | CCN(CC)CC1CC2CCC1N(c1ccnc3cc(Cl)ccc13)C2 (stereo not drawn) | 0.2 µg/mL (≈ 0.559 µM) | >15.4 | 0.31 µg/mL (≈ 0.866 µM) | 3.8 µg/mL (≈ 10.6 µM) | 8 µg/mL (≈ 22.4 µM) | >23.8 | Non-toxic
3 | C[C@@H]1CC[C@H]2[C@@H](C)C(=O)O[C@@H]3O[C@@]4(C)CC[C@@H]1[C@]32OO4 [ARTEMISININ] | 0.0018 µg/mL (≈ 0.00638 µM) |  | 0.0036 µg/mL (≈ 0.0128 µM) |  |  |  | 
4 | N#CC1CC2CCC1N(c1ccnc3cc(Cl)ccc13)C2 (stereo not drawn) | 0.17 µg/mL (≈ 0.571 µM) | >13.6 | 0.35 µg/mL (≈ 1.18 µM) | 16 µg/mL (≈ 53.7 µM) | 33 µg/mL (≈ 111 µM) | >28 | Non-toxic
5 | C[C@@H]1[C@H](O)[C@@H](C)/C=C/C=C/C=C/C=C/C=C/C=C/C=C/[C@H](O[C@@H]2O[C@H](C)[C@@H](O)[C@H](N)[C@@H]2O)C[C@@H]2O[C@](O)(C[C@@H](O)C[C@@H](O)[C@H](O)CC[C@@H](O)C[C@@H](O)CC(=O)O[C@H]1C)C[C@H](O)[C@H]2C(=O)O [AMPHOTERICIN B] |  |  |  | 0.18 µg/mL (≈ 0.195 µM) | 1.8 µg/mL (≈ 1.95 µM) |  | 
6 | CN1CC2CCC1C(CNc1ccnc3cc(Cl)ccc13)C2 (stereo not drawn) | 0.004 µg/mL (≈ 0.0127 µM) | >1252.3 | 0.0038 µg/mL (≈ 0.012 µM) | 3 µg/mL (≈ 9.5 µM) | 6.5 µg/mL (≈ 20.6 µM) | >1190 | Non-toxic
7 | CN(C)CC1CC2CCC1N(c1ccnc3cc(Cl)ccc13)C2 (stereo not drawn) | 0.018 µg/mL (≈ 0.0546 µM) | >396.7 | 0.012 µg/mL (≈ 0.0364 µM) | 1.9 µg/mL (≈ 5.76 µM) | 6 µg/mL (≈ 18.2 µM) | >264.4 | Non-toxic
8 | CCNCC1CC2CCC1N(c1ccnc3cc(Cl)ccc13)C2 (stereo not drawn) | 0.11 µg/mL (≈ 0.333 µM) | >17 | 0.28 µg/mL (≈ 0.849 µM) | 7.2 µg/mL (≈ 21.8 µM) | 29 µg/mL (≈ 87.9 µM) | >43.2 | Non-toxic
9 | N=C(N)c1ccc(OCCCCCOc2ccc(C(=N)N)cc2)cc1 [PENTAMIDINE] |  |  |  | 2.8 µg/mL (≈ 8.22 µM) | 10 µg/mL (≈ 29.4 µM) |  | 
